Columns and labels:
Assay type in all cases: cell-based, human
NETs = test: Detection of LL-37 in NETs by immunofluorescence microscopy; conditions: 100 μM, PMA-induced NETs, antibody specific for native LL-37
Procedure, shortened: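 Human neutrophils, hypotonically lysed to remove RBCs, seeded at 1 × 10^5 cells on 1% BSA-treated coverslips, 30 min at 37 °C, 5% CO2. Where indicated, 100 μM PAD inhibitor. NETs induced with 25 nM PMA, 3 h. Fixed in 3.7% paraformaldehyde; mouse anti-LL-37 (1:50, 1 h RT), Alexa-Fluor-647 anti-mouse (1:1000, 45 min), Hoechst 1 μg/mL; imaged at 20×.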

neutrophils = test: PMA-induced NET formation in neutrophils; conditions: 100 μM, neutrophils stimulated with 25 nM PMA 3 h
pDCs = test: pDC stimulation with NETs

SMILES: NC(=O)[C@H](CCCN=C(N)CCl)NC(=O)c1ccccc1 [Cl-A, Cl-amidine]
- LL-37 fluorescence spots relative to amount of NETs, versus no inhibitor (NETs): 3 times
- NET formation and levels of citrullination (neutrophils): reduced both the levels of citrullination (Figure S3) and NET formation
- IL-6 in conditioned medium from pDCs treated with NETs generated in the presence of inhibitor (pDCs; 100 μM inhibitor, ELISA): substantial amount of IL-6
- MxA expression in pDCs exposed to NETs pre-treated with inhibitor (pDCs; NETs from neutrophils given 100 μM inhibitor before PMA, real-time PCR): upregulated markedly
